“Also recorded” adds a separate entry of the source.
Key:
[1] = test system: MDA-MB-231 cells; assay: Matrigel invasion assay induced by CXCR4/CXCL12; assay type: cell-based; conditions: Homo sapiens, MDA-MB-231, 22 h, read-out: inhibition of Matrigel invasion
In short: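 MDA-MB-231 cells were pre-treated with test compound at 100 nM and then seeded in the top chamber of a Matrigel invasion chamber in serum-free medium. CXCL12α at 200 ng/mL in the bottom chamber served as chemoattractant. After 22 h in a humidified incubator, non-invading cells were swabbed off. Invading cells were methanol-fixed, stained with H&E and counted to give percent invasion.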

[2] = test system: xylene-induced ear edema; conditions: mouse, in vivo; cited from earlier work
[3] = test system: phosphorylation of p44/42; assay: Western blot, CXCL12 induced phosphorylation of p44/42; assay type: cell-based
In short: (§1)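 Rabbit monoclonal primaries (1:500, overnight, 4 °C) were phospho-Akt Ser473 with pan-Akt for Akt, and phospho-p44/42 MAPK Thr202/Tyr204 with total p44/42 for p44/42. Detection used HRP goat anti-rabbit (1:10000, 1 h) and enhanced chemiluminescence.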

[4] = test system: xylene-induced ear edema; assay: xylene-induced ear edema model; assay type: in vivo, mouse; conditions: after treatment with compound
[5] = test system: 184A1N4 cells; assay: cytotoxicity, cell viability; assay type: cell-based; conditions: 184A1N4 (CXCR4-negative); MTT; 72 h
In short: (§2)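 Cells were seeded at 3000 per well in 96-well plates and grown 24 h at 37 °C in a CO2 incubator. They were then exposed at 37 °C to test compound or vehicle control. CellTiter 96AQ (MTT-type) reagent was added for a further 2 h, and absorbance was read at 490 nm.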

[6] = test system: phosphorylation of Akt; assay: Western blot, CXCL12 induced phosphorylation of Akt; assay type: cell-based; conditions: dose-dependent
In short: as §1

[7] = test system: MDA-MB-231 cells; assay: cytotoxicity, cell viability; assay type: cell-based, human; conditions: MDA-MB-231 (CXCR4-positive); up to 10 μM; MTT
In short: as §2

[8] = test system: MCF-10A cells; assay: cytotoxicity, cell viability; assay type: cell-based; conditions: up to 10 μM, MTT
[9] = test system: MCF-7 cells; assay: cytotoxicity, cell viability; assay type: cell-based; conditions: MCF-7 (CXCR4-positive); MTT; 72 h
In short: as §2

[10] = test system: AC1-ExR cells; assay: cytotoxicity, cell viability; assay type: cell-based; conditions: AC1-ExR (CXCR4-positive); MTT; 72 h
In short: as §2

[11] = test system: SKBR3 cells; assay: cytotoxicity, cell viability; assay type: cell-based; conditions: SKBR3 (CXCR4-positive); MTT; 72 h
In short: as §2

For c1cc(CN2CCCNCCNCCCNCC2)ccc1CN1CCCNCCNCCCNCC1 [AMD3100], which inhibition at 0.1 µM [1] is on record?
Its inhibition at 0.1 µM is 55%.

What about the “toxicity in this animal model” value [2] of the same molecule?
The value was “serious toxicity”.

Which “concentration suppressing phosphorylation of p44” value [3] does the source give for O=C(NCc1ccc(CNS(=O)(=O)c2ccccc2)cc1)c1ccc(CNc2ncccn2)cc1 [Compound 7a, N-(4-(phenylsulfonamidomethyl)benzyl)-4-((pyrimidin-2-ylamino)methyl)benzamide] here?
Its value is 0.1 nM.

And the “number of inflammatory cells in inflammatory tissues (histological analysis)” value [4]?
Its value is “significantly decreased”.

What about the “swollen volume and thickness of the mouse ear (histological analysis)” value [4] of the same molecule?
Its value is “significantly reduced”.

What about the “antiproliferative activity / cytotoxicity” value [5] of the same molecule?
Its value is “no statistically significant differences”.

What about the “active concentration for inhibition of Akt phosphorylation” value [6] of the same molecule?
Its value is 1 nM.

What about the “antiproliferative activity / cytotoxicity” value [7] of the same molecule?
The value was “did not inhibit the proliferation; also recorded: no statistically significant differences”.

What about the “antiproliferative activity / cytotoxicity” value [8] of the same molecule?
The value was “did not inhibit the proliferation”.

What about the “antiproliferative activity / cytotoxicity” value [9] of the same molecule?
Its value is “no statistically significant differences”.

And the “antiproliferative activity / cytotoxicity” value [10]?
Its value is “no statistically significant differences”.

What about the “antiproliferative activity / cytotoxicity” value [11] of the same molecule?
The value was “no statistically significant differences”.

Reference: PMC5891368 (European journal of medicinal chemistry, 2018)
